# Measurements from different studies.
# Mode: inhibitor
# CDK7 with cyclin H: Cyclin-dependent kinase 7, with cyclin H (CDK7, Homo sapiens, UniProt P50613)
# CDK7: Cyclin-dependent kinase 7 (CDK7, Homo sapiens, UniProt P50613)
Structure (SMILES),target,effect on,method,concentration,inhibition [%]
O=C(O)c1cc(O)c(O)c(O)c1,CDK7 with cyclin H,enzyme activity,ADP detection,10 µM,-3
Cn1cnc(Br)c1C1=CN(c2ncnc3[nH]cnc23)CCS1,CDK7,enzyme activity,radiometric,50 nM,21.6
COc1cc(-c2cc(-c3ccc(N4CCNCC4)cc3)cnc2C)cc(OC)c1OC,CDK7,enzyme activity,,1 µM,2
COc1c2c(cc3oc(-c4ccccc4)cc(=O)c13)OCO2,CDK7 with cyclin H,enzyme activity,ADP detection,10 µM,94.4
C=CC(=O)Nc1cc(Nc2nccc(Nc3cc(Cl)c(F)cc3C(C)(C)O)n2)c(OC)cc1N1CC[C@@H](N(C)C)C1,CDK7 with cyclin H,enzyme activity,,1 µM,14
Cc1ccc(-n2nc(C(C)(C)C)cc2NC(=O)Nc2ccc(OCCN3CCOCC3)c3ccccc23)cc1,CDK7,enzyme activity,,10 µM,17
COc1cccc2c(NCc3ccccc3)nc(-n3c(N)nc4ccccc43)nc12,CDK7,target engagement in cells,chemoproteomics,20 mM,2.5
Cc1ccc(Nc2nccc(N(C)c3ccc4c(C)n(C)nc4c3)n2)cc1S(N)(=O)=O,CDK7 with cyclin H,enzyme activity,,10 µM,34
c1ccc(CNc2nc(N3CCOc4ccccc43)nc3c2CCCC3)cc1,CDK7,target engagement in cells,chemoproteomics,20 mM,-1.7
COC(=O)[C@H]1[C@H]2C[C@@H]3c4[nH]c5cc(OC)ccc5c4CCN3C[C@H]2C[C@@H](OC(=O)c2cc(OC)c(OC)c(OC)c2)[C@@H]1OC,CDK7 with cyclin H,enzyme activity,ADP detection,10 µM,-37.8
